From ChEMBL document CHEMBL2331253, “Atropisomeric dihydroanthracenones as inhibitors of multiresistant Staphylococcus aureus” (J Med Chem, 2013) come the findings set out here.

Data set [1] has as its system Bacillus subtilis. In words: Antibacterial activity against Bacillus subtilis subsp. subtilis str. 168 trpC2 assessed as growth inhibition by CLSI broth microdilution method. The data set is classed as functional.
Data set [2] relates to Streptococcus agalactiae. In words: Antibacterial activity against doxycycline-intermediate Streptococcus agalactiae 013761 assessed as growth inhibition by CLSI broth microdilution method. The data set is classed as functional.
Data set [3] has as its system Pseudomonas aeruginosa. In words: Antibacterial activity against ceftazidime, ciprofloxacin, cefepime, gentamycin, imipenem, meropenem, piperacillin/tazobactam-resistant Pseudomonas aeruginosa 63230 assessed as growth inhibition by CLSI broth microdilution method. Format: functional. The method, boiled down: (§1)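 MICs determined by CLSI broth microdilution in Mueller–Hinton broth. Inoculum was prepared by direct colony suspension, at 5 × 10^5 CFU/mL.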
A general note: Dilution methods test growth across graded concentrations, often in twofold steps.

The subject of data set [4] is Bacillus subtilis. In words: Induction of recA promoter in Bacillus subtilis YB3001 using 4-methylumbelliferyl beta D-galactopyranoside as substrate incubated for 3 hrs prior to substrate addition measured after 1 hr by beta galactosidase reporter gene assay relative to control. Format: functional. The method, boiled down: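 recA–β-galactosidase reporter in B. subtilis YB3001. Twofold compound dilutions in lysogeny broth were inoculated with mid-exponential cells and incubated 3 h at 37 °C, then frozen at −20 °C overnight. Cells were lysed with lysozyme (30 min, 37 °C) and Triton X-100. MUG was added and incubated 1 h at 25 °C. Fluorescence read at ex 360/em 450 nm.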

The test system of data set [5] is Bacillus subtilis. In words: Induction of liaI promoter in Bacillus subtilis IS34 promoter at 64 ug/mL after 3 hrs by luciferase reporter gene assay. The data set is classed as functional, organism-based. The method, boiled down:
(§2)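 Promoter–firefly luciferase fusions were built in B. subtilis IS34. Luminescence was read in a plate reader and expressed as percent of the untreated control. One representative experiment.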

For data set [6], the system named is Staphylococcus aureus. In words: Antibacterial activity against Staphylococcus aureus ATCC 29213 assessed as growth inhibition by CLSI broth microdilution method. Format: functional. The gist of the method: as §1
The subject of data set [7] is Staphylococcus aureus. In words: Antibacterial activity against Staphylococcus aureus ATCC 29213 assessed as concentration required for partial growth inhibition by CLSI broth microdilution method. Format: functional.
Data set [8] concerns Streptococcus pyogenes. In words: Antibacterial activity against doxycycline-intermediate Streptococcus pyogenes 014327 assessed as growth inhibition by CLSI broth microdilution method. The data set is classed as functional.
Data set [9] concerns Staphylococcus aureus. In words: Antibacterial activity against amoxicillin, chloramphenicol, ciprofloxacin, clindamycin, erythromycin, fosmidomycin, gentamycin, kanamycin, nitrofurantoin, telithromycin, methicillin-resistant Staphylococcus aureus 25697 assessed as growth inhibition by CLSI broth microdilution method. The data set is classed as functional. The gist of the method:
as §1

In data set [10] the test system is Bacillus subtilis. In words: Induction of helD promoter in Bacillus subtilis IS34 at 64 ug/mL after 3 hrs by luciferase reporter gene assay. The data set is classed as functional, organism-based. The gist of the method: as §2
In data set [11] the test system is Klebsiella pneumoniae. In words: Antibacterial activity against doxycycline, kanamycin-resistant Klebsiella pneumoniae ATCC 27799 assessed as growth inhibition by CLSI broth microdilution method. The data set is classed as functional. The method, boiled down:
as §1

Data set [12] concerns Enterococcus faecium. In words: Antibacterial activity against clarithromycin, erythromycin, telithromycin, vancomycin-resistant Enterococcus faecium 6011 assessed as growth inhibition by CLSI broth microdilution method. The data set is classed as functional. The method, boiled down: as §1
The subject of data set [13] is BALB/3T3. In words: Cytotoxicity against mouse BALB/3T3 cells assessed as growth inhibition up to 32 ug/mL after 48 hrs by Alamar blue assay. Format: cell-based. The note with it: balb/3t3, 48 h. The gist of the method:
(§3)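 THP-1 cells were kept in RPMI-1640 with 10% FCS. BALB/3T3 cells were kept in DMEM with 10% FCS. Cells were plated at 10^4 per well without antibiotics and exposed to 0.016−32 μg/mL (final, 0.32% DMSO) for 48 h at 37 °C, 5% CO2. AlamarBlue was added for 24 h more. Fluorescence (ex 560/em 600 nm) was expressed relative to untreated cells.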

Data set [14] relates to Bacillus subtilis. In words: Induction of bmrC promoter in Bacillus subtilis IS34 promoter at 64 ug/mL after 3 hrs by luciferase reporter gene assay. The data set is classed as functional, organism-based. The gist of the method: as §2
(In general: Reporter assays use an easily measured gene product as a stand-in for the process of interest.)

Data set [15] has as its system Enterococcus faecalis. In words: Antibacterial activity against clarithromycin, erythromycin, moxifloxacin, telithromycin, vancomycin-resistant Enterococcus faecalis UW 2689 assessed as growth inhibition by CLSI broth microdilution method. Format: functional. The gist of the method:
as §1

Data set [16] has as its system Streptococcus pneumoniae. In words: Antibacterial activity against Streptococcus pneumoniae ATCC 49619 assessed as growth inhibition by CLSI broth microdilution method. The data set is classed as functional.
Data set [17] has as its system Escherichia coli. In words: Antibacterial activity against Escherichia coli ATCC 25922 assessed as growth inhibition by CLSI broth microdilution method. Format: functional.
Data set [18] deals with Bacillus subtilis. In words: Induction of yorB promoter in Bacillus subtilis IS34 after 3 hrs at 0.01 to 100 ug/ml by luciferase reporter gene assay. The data set is classed as functional. The gist of the method: as §2
For data set [19], the system named is THP-1. In words: Cytotoxicity against human THP1 cells assessed as growth inhibition up to 32 ug/mL after 48 hrs by Alamar blue assay. The data set is classed as cell-based. The settings on record: thp-1, 48 h. The method, boiled down: as §3
The subject of data set [20] is Staphylococcus aureus. In words: Antibacterial activity against ceftazidime, clarithromycin, ciprofloxacin, clindamycin, doxycycline, erythromycin, methicillin, moxifloxacin, kanamycin, telithromycin, rifampicin, methicillin-resistant, vancomycin-intermediate Staphylococcus aureus subsp. aureus Mu50 assessed as growth inhibition by CLSI broth microdilution method. The data set is classed as functional. The method, boiled down: as §1

For data set [21], the system named is Escherichia coli. In words: Antibacterial activity against ciprofloxacin-resistant Escherichia coli WT-3-1 MB2 assessed as growth inhibition by CLSI broth microdilution method. The data set is classed as functional. The method, boiled down:
as §1

Each structure is given as a SMILES string. In brackets after ≈: the same amount, converted by molar mass. Activity calls are given as the source filed them. No cut-off for these calls is given here. Bounds are passed on as bounds.

One may read the MIC as the lowest concentration found to suppress growth. `Cc1cc(O)c2c(c1)C(=O)c1c(c(O)cc(O)c1-c1c(O)cc(O)c3c1C(=O)c1cc(C)cc(O)c1C3=O)C2=O` [SKYRIN]: the MIC in data set [1] is 4 µg/mL (≈ 7.43 µM); in data set [2] it was over 64 µg/mL; in data set [3], over 64 µg/mL; in [6] it was 4 µg/mL (≈ 7.43 µM); in data set [7] it was 2 µg/mL (≈ 3.71 µM); in data set [8] it was over 64 µg/mL. Besides, the MIC in data set [9] was 4 µg/mL (≈ 7.43 µM); in data set [11], over 64 µg/mL; in [12], 32 µg/mL (≈ 59.4 µM); in [15], 16 µg/mL (≈ 29.7 µM); in data set [16], 4 µg/mL (≈ 7.43 µM); in data set [17] it was over 64 µg/mL. In addition, the MIC in data set [20] is 2 µg/mL (≈ 3.71 µM); in data set [21], over 64 µg/mL. Further, the result in data set [4], in data set [5], in data set [10], in data set [14] and in data set [18] was inactive. In addition, the “growth inhibition (GI)” value in [13] and in data set [19] was “Non-toxic” in each case.
